Test [1] is described as follows: reducers of endogenous Her2 protein level, primary screen, SKBR3 breast tumor cells, AlphaScreen, ATP viability (AID 461).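 As to Her2 level: lower value means less Her2 protein in the cells.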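 As to viability: percent of carrier control wells set as 100% viability.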 Conditions: 18-24 h, measured here: SKBR3 viability, ATP luminescence, at 10 µM.
In test [2] the target is Receptor tyrosine-protein kinase erbB-2 (Homo sapiens) (UniProt P04626). The description is as above. The conditions noted are these: 18-24 h, at 10 µM, stronger effect = lower value.
Chain of Receptor tyrosine-protein kinase erbB-2 (Homo sapiens) (P04626 whole entry, looked up): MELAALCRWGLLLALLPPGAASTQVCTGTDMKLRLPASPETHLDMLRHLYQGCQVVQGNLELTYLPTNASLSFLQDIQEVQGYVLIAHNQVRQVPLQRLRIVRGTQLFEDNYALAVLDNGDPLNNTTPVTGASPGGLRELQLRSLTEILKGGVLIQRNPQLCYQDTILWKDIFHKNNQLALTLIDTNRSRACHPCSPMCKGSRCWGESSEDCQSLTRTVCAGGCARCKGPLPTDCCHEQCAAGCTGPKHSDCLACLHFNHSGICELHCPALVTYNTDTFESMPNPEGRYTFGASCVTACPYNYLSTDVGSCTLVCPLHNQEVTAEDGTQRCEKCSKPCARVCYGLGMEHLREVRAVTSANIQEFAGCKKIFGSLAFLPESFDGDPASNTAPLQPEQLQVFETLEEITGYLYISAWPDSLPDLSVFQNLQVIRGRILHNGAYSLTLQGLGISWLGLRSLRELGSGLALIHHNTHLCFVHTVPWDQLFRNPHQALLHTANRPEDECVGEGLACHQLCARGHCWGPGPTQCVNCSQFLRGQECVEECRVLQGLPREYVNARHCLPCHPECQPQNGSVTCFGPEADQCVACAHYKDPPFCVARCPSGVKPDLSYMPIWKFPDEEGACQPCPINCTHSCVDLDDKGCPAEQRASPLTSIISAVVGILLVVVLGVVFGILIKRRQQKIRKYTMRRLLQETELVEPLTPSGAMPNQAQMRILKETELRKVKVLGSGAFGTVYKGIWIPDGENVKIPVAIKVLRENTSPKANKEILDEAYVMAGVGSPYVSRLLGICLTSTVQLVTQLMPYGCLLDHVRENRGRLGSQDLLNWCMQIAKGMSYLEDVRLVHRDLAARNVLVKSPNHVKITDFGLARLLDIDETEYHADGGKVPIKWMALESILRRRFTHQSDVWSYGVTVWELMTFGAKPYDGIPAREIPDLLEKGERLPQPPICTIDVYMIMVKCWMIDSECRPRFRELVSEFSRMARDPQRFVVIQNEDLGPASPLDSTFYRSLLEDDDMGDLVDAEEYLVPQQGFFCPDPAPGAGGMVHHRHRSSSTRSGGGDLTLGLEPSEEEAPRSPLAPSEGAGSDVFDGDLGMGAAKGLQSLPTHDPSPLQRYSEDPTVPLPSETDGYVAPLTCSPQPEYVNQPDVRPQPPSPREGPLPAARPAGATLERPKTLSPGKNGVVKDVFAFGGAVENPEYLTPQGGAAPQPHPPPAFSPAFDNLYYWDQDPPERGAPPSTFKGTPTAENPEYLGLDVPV
A short description of test [3]: SK-BR-3 cell growth inhibitors, pilot screen, 24 h, human (AID 572;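 active = viability at or below 10% of carrier control in both of two separate runs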;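 also: compound exposure lasted between 18 and 24 h rather than exactly 24 h; 100% = carrier-treated control wells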). Conditions: SK-BR-3 viability, CellTiter-Glo luminescence, at 10 µM, stronger effect = lower value.
A short description of test [4]: HUVEC growth inhibition – cell-based, human, primary screen (AID 575;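 active = viability at or below 30% in both replicate assays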;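 also: 100% = median of untreated cell wells with 0.1% DMSO on each plate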). The conditions noted are these: HUVEC proliferation, CellTiter-Glo luminescence, 72 h; at 10 µM; stronger effect = lower value. Put shortly: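 Test system: primary human umbilical vein endothelial cells. Quantity: 1250 cells/well. Compound: single 10 µM dose, 0.1% DMSO, from 5x medium stock. Timing: 72 h treatment at 37 °C. Detection: ATP-based CellTiter-Glo luminescent read. Benchmarks: vehicle and MePR control wells. Format: 384-well plates coated with collagen.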

Test [5] is described as follows: growth inhibitors of H69AR lung tumor, primary screen, human, duplicate replicates (AID 580;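 active = viability at or under a set limit in both replicates, limit being median viability minus 3 SD, cut at about 48% in these data, passing the limit was not always enough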;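 also: 100% = mean luminescence of untreated wells and 0% = no signal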). Conditions: H69AR lung tumor cells viability, ATP luminescence, 72 h; at 10 µM; stronger effect = lower value.
Test [6] can be described thus: reversal of MRP1-mediated doxorubicin resistance, pilot screen, H69AR cells, doxorubicin co-treatment (AID 601;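 active = viability loss from added drug above about 55%, and viability with drug at most 40%, in both replicates, limit read from the data, passing the limit was not always enough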). Conditions: CellTiter-Glo, 72 h, at 10 µM; for differential viability (reversal): stronger effect = higher value.
Test [7] is described as follows: 384-well plate pilot, post-Golgi transport modulator project, inhibition of yeast transport mutant growth (AID 636; in the data active = inhibition above about 31%). Conditions: absorbance 615 nm, about 18 h, stronger effect = higher value.
Test [8] in a line: growth suppression of yeast trafficking mutant, preliminary HTS, modulators of trafficking downstream of Golgi apparatus project, 1536-format plate, OD 615 nm (AID 637; in the data active = inhibition above about 30%). The conditions noted are these: yeast transport mutant growth, absorbance 615 nm, 18 h; stronger effect = higher value.
Where [9] appears, read: H69AR cells + 2 uM doxorubicin, measured here: viability with 2 uM doxorubicin, stronger effect = lower value.
Where [10] appears, read: H69AR cells, compound alone cytotoxicity.

From PubChem BioAssay come the findings set out here.

SMILES strings stand for the structures. The source made the active and inactive calls.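 The calls were made as follows, unless noted: active = Her2 level under about 52% in both replicate screens, with viability over 70% of control (limit read from the data); inconclusive = Her2 under the limit in one screen only, or viability under 70%; inactive = Her2 level above the set limit.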

`CCN(CC)c1ccc(NC(=O)c2cncc(Br)c2)cc1`: the viability in test [1] was 97.5%; in test [3], 97.5% (inactive); in test [4] it was 76.2% (inactive); in test [5], 79.9% (inactive); in test [6] (setting [9]), 105%; in test [6] (setting [10]), 79.9%. Besides, the Her2 level in test [2] was 91% (inactive). Besides, the differential viability (reversal) in test [6] (H69AR cells + 2 uM doxorubicin) was -25.4% (inactive). The inhibition in test [7] is -4.47% (inactive); in test [8], 3.77% (inactive).

Regarding `CCOC(=O)N1CCN(CC(=O)c2c(C)[nH]c3ccccc23)CC1`, the viability is 94% in test [1]; 94% (inactive) in test [3]; 79.9% (inactive) in test [4]; 75.2% (inactive) in test [5]; 83.1% in test [6] (setting [9]); 75.2% in test [6] (setting [10]). Moreover, in test [2], the Her2 level was 98% (inactive). The differential viability (reversal) in test [6] (H69AR cells + 2 uM doxorubicin) is -7.93% (inactive). The values for the inhibition in test [7] and in test [8] were -5.41% (inactive) and -3.93% (inactive), respectively.

In the case of `CCCS(=O)(=O)N1CCC(C(=O)N2CCCC2)CC1`, the viability was 112% in test [1]; 112% (inactive) in test [3]; 115% (inactive) in test [4]; 95% (inactive) in test [5]; 91.1% in test [6] (setting [9]); 95% in test [6] (setting [10]). The Her2 level in test [2] is 93% (inactive). Besides, the differential viability (reversal) in test [6] (H69AR cells + 2 uM doxorubicin) was 3.92% (inactive). For the same compound, the inhibition in test [7] was -3.55% (inactive); in test [8] it was -0.82% (inactive).

`CC(C)(C)C(=O)Cn1c(=N)n(Cc2ccccc2)c2ccccc21`: the viability in test [1] is 84.5%; in test [3], 84.5% (inactive); in test [4], 53.3% (inactive); in test [5] it was 76.2% (inactive); in test [6] (setting [9]), 77.1%; in test [6] (setting [10]), 76.2%. The Her2 level in test [2] is 81.5% (inactive). In test [6] (H69AR cells + 2 uM doxorubicin), the differential viability (reversal) is -0.985% (inactive). Besides, the figures for the inhibition in test [7] and in test [8] were -3.2% (inactive) and -2.3% (inactive), respectively.

Regarding `CCOC(=O)C(NC(C)=O)(Nc1ccc(S(=O)(=O)Nc2nccs2)cc1)C(F)(F)F` (stereo not given), the viability was 120% in test [1]; 120% (inactive) in test [3]; 102% (inactive) in test [4]; 109% (inactive) in test [5]; 106% in test [6] (setting [9]); 109% in test [6] (setting [10]). In addition, the Her2 level in test [2] was 106% (inactive). The differential viability (reversal) in test [6] (H69AR cells + 2 uM doxorubicin) is 3.07% (inactive). The values for the inhibition in test [7] and in test [8] were 0.39% (inactive) and 8.57% (inactive), respectively.

In the case of `Cn1c(=O)c2c(nc(SCCCO)n2Cc2ccccc2Cl)n(C)c1=O`, the viability was 80.5% in test [1]; 80.5% (inactive) in test [3]; 67.2% (inactive) in test [4]; 79.3% (inactive) in test [5]; 27.9% in test [6] (setting [9]); 79.3% in test [6] (setting [10]). For the same compound, in test [2], the Her2 level is 78.5% (inactive). Moreover, the differential viability (reversal) in test [6] (H69AR cells + 2 uM doxorubicin) is 51.5% (inactive). The values for the inhibition in test [7] and in test [8] were -1.6% (inactive) and 2.62% (inactive), respectively.

For `Cn1cccc1Cc1nnc(SCC(=O)Nc2ccc(F)cc2F)n1-c1ccc(F)cc1`, the viability in test [1] is 84%; in test [3], 84% (inactive); in test [4], 81.6% (inactive); in test [5] it was 94.8% (inactive); in test [6] (setting [9]), 93.5%; in test [6] (setting [10]) it was 94.8%. For the same compound, the Her2 level in test [2] is 90.5% (inactive). The differential viability (reversal) in test [6] (H69AR cells + 2 uM doxorubicin) was 1.3% (inactive). Further, the inhibition in test [7] is -1.03% (inactive); in test [8] it was -3.5% (inactive).

As to `O=C(O)c1ccc2c(c1)N(Cc1ccccc1F)C(=O)c1ccccc1S2=O` (stereo not given), the viability was 96% in test [1]; 96% (inactive) in test [3]; 92.8% (inactive) in test [4]; 103% (inactive) in test [5]; 97.8% in test [6] (setting [9]); 103% in test [6] (setting [10]). For the same compound, the Her2 level in test [2] is 83.5% (inactive). Further, in test [6] (H69AR cells + 2 uM doxorubicin), the differential viability (reversal) was 5.27% (inactive). For the same compound, the inhibition in test [7] is -3.73% (inactive); in test [8] it was 4.43% (inactive).

Take `Cn1c(=O)c2ncn(CC(=O)NCCOc3ccc(C(C)(C)C)cc3)c2n(C)c1=O`: the viability in test [1] is 96.5%; in test [3] it was 96.5% (inactive); in test [4], 100% (inactive); in test [5], 76.2% (inactive); in test [6] (setting [9]), 93.8%; in test [6] (setting [10]), 76.2%. Further, the Her2 level in test [2] was 110% (inactive). In addition, the differential viability (reversal) in test [6] (H69AR cells + 2 uM doxorubicin) is -17.6% (inactive). The inhibition in test [7] is -5.45% (inactive); in test [8], -6.03% (inactive).

As for `O=C(Cn1cnc2c(nnn2-c2ccc(F)cc2)c1=O)N1CCCc2ccccc21`, the viability in test [1] was 101%; in test [3] it was 101% (inactive); in test [4] it was 90.5% (inactive); in test [5], 103% (inactive); in test [6] (setting [9]) it was 86.6%; in test [6] (setting [10]) it was 103%. In addition, the Her2 level in test [2] is 117% (inactive). The differential viability (reversal) in test [6] (H69AR cells + 2 uM doxorubicin) is 16.3% (inactive). The inhibition in test [7] was -9.59% (inactive); in test [8], -2.7% (inactive).

Consider `Cc1csc2nc3ccccc3c(=O)n12`, for which the viability in test [1] was 100%; in test [3] it was 100% (inactive); in test [4] it was 103% (inactive); in test [5], 94.7% (inactive); in test [6] (setting [9]) it was 93.2%; in test [6] (setting [10]), 94.7%. For the same compound, the Her2 level in test [2] is 91% (inactive). Besides, in test [6] (H69AR cells + 2 uM doxorubicin), the differential viability (reversal) was 1.49% (inactive). In addition, the inhibition was -1.84% (inactive) in test [7] and 1.31% (inactive) in test [8].

As to `CCCn1c(-c2ccc(F)cc2)cnc1SCC(=O)O`, the viability in test [1] was 128%; in test [3], 128% (inactive); in test [4], 101% (inactive); in test [5], 84.8% (inactive); in test [6] (setting [9]), 81.2%; in test [6] (setting [10]) it was 84.8%. In addition, the Her2 level in test [2] is 98.5% (inactive). Moreover, in test [6] (H69AR cells + 2 uM doxorubicin), the differential viability (reversal) is 3.56% (inactive). For the same compound, the inhibition in test [7] was -3.33% (inactive); in test [8], 2.79% (inactive).

Turning to `O=C(CSc1nccn1-c1cccc(Cl)c1)NC1CCCC1`, the viability in test [1] was 95.5%; in test [3], 95.5% (inactive); in test [4] it was 95.5% (inactive); in test [5], 111% (inactive); in test [6] (setting [9]), 101%; in test [6] (setting [10]), 111%. Moreover, in test [2], the Her2 level is 86% (inactive). Also, the differential viability (reversal) in test [6] (H69AR cells + 2 uM doxorubicin) was 10.3% (inactive). For the same compound, the inhibition in test [7] was 0.91% (inactive); in test [8], 14.1% (inactive).

Regarding `Cn1c(=O)n(Cc2ccc(F)cc2)c(=O)c2c1nc1n2CCCN1Cc1ccccc1`, the viability in test [1] is 88.5%; in test [3], 88.5% (inactive); in test [4], 78.4% (inactive); in test [5] it was 70.1% (inactive); in test [6] (setting [9]), 32.6%; in test [6] (setting [10]) it was 70.1%. In test [2], the Her2 level was 80.5% (inactive). For the same compound, the differential viability (reversal) in test [6] (H69AR cells + 2 uM doxorubicin) is 37.5% (inactive). Moreover, the inhibition in test [7] was 0% (inactive); in test [8], 1.33% (inactive).

`O/N=C/c1ccc(OCC(O)COc2ccc(/C=N/O)cc2)cc1`: the viability in test [1] is 89.5%; in test [3], 89.5% (inactive); in test [4], 75.9% (inactive); in test [5], 90.1% (inactive); in test [6] (setting [9]), 91.3%; in test [6] (setting [10]) it was 90.1%. Moreover, the Her2 level in test [2] is 112% (inactive). Also, the differential viability (reversal) in test [6] (H69AR cells + 2 uM doxorubicin) was -1.19% (inactive). Also, the inhibition is -1.54% (inactive) in test [7] and 4.83% (inactive) in test [8].
